In ChEMBL document CHEMBL4513216, “Probing the Open Global Health Chemical Diversity Library for Multistage-Active Starting Points for Next-Generation Antimalarials” (ACS Infect Dis, 2020):

Experiment: Toxicity liver stage against HepG2, at 10uM
Assay type: cell-based
Set-up: test concentration 10 uM, cell line HepG2-A16-CD81EGFP
Conditions: human, HepG2-A16-CD81EGFP cells; read-out: INHIBITION
In short: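 Uninfected HepG2-A16-CD81EGFP cells, 3 × 10^3 per well, 1536-well, plated on prespotted compound at 10 μM final, parasite-free screening media added to match infected plates; puromycin 10 μM positive, DMSO 0.5% negative; run in parallel with 48 h PbLuc assay at 37 °C, 5% CO2; viability by CellTiter-Glo luminescence, normalized to controls.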

| SMILES | cytotoxicity at 10 µM |
| --- | --- |
| CC(C)CCOCCNC(=O)Nc1ccc(F)c(C(N)=O)c1 | -11.6% |
| CC(C)CO[C@H]1CN(S(=O)(=O)c2cn(C)cn2)[C@@H]2CCCO[C@H]12 | -148% |
| CN(C)c1ccc(CC(=O)N2C[C@H](C3CC3)[C@@H](N)C2)cc1 | -3.97% |
| O=C(NCCc1cccnc1)c1cn(CCN2CCNCC2)nn1 | -7.82% |
| CCCc1c(C(=O)N2CCN(c3ncccn3)CC2)cnn1C | 3.38% |
| COc1ccccc1OCC(=O)NCC(O)(c1cccs1)C1CC1 (stereo not given) | -5% |
| Fc1cnc(N2CCn3c(CN4CCCC4)nnc3C2)nc1 | -145% |
| Cc1cnc(N2CC[C@H]3[C@H](C[C@@H](CN(C)C)N3C)C2)nc1 | 5.71% |
| CC(C)Oc1ccc2c(NC(=O)CNC(N)=O)nn(CC(F)(F)F)c2c1 | -5.89% |
| CN(C)CC1(O)CCN(C(=O)c2cnc(CN3CCCC3)s2)C1 (stereo not given) | 0.245% |
| CCCC(C(=O)NCCc1nc(C)cs1)N(C)C (stereo not given) | -4.17% |
| O=C(NCCn1nc(C2CCNC2)c2cccnc21)C1CC1 (stereo not given) | -25.8% |
| Cc1cccc(CNC(=O)Nc2ccn(CCN(C)C)n2)c1 | -4.47% |
| COc1ccc(N2CCC(N3C[C@H](NC(C)=O)[C@@H](C(C)C)C3)CC2)cc1 | -9.92% |
| COc1ccc(-c2noc(C(CC(C)C)N3CCCCC3=O)n2)cn1 (stereo not given) | -54.2% |
| CCCc1nc(CN(C)CCOc2ccccc2)cs1 | -8.53% |
| CN(CCCc1n[nH]c(N)c1C#N)C(=O)Nc1cc(Cl)cc(Cl)c1 | 11.1% |
| Cc1n[nH]c(C2CN(C(=O)c3ccoc3C)CCO2)n1 (stereo not given) | -22.4% |
| Cn1nnc(NCc2ccc(OCc3ccc(Cl)cc3)cc2)n1 | -2.56% |
| CCc1nnc2n1CCN(C(=O)c1cc3cc(F)ccc3[nH]1)C2 | -9.52% |
| Cc1cnn(CC2CCCCN2C(=O)c2ccc3c(c2)nnn3C)c1 (stereo not given) | -6.36% |
| Cc1cc(NC(=O)CCn2cncn2)no1 | 2.89% |

| SMILES | cytotoxicity at 10 µM |
| --- | --- |
| Cc1nc(C)n(CC2CCCN2CCOc2ccccc2F)n1 (stereo not given) | -3.21% |
| CCCN1CC2(CCN(C)CC2)CC1C(=O)NCCn1ccc(C)n1 (stereo not given) | -5.64% |
| CCc1cc(=O)[nH]c2nnc(SCC(=O)NC(C)C)n12 | -6.93% |
| CCN(CC)Cc1cc(C(=O)N2CCC3(CC2)NCCNC3=O)c(C)o1 | 4.01% |
| CSc1ncc(C(=O)N2C[C@@H](NC(C)=O)[C@H](c3ccc(C)cc3)C2)cn1 | -0.645% |
| Cc1nccn1CCC1CCCCN1C(=O)c1ccc2[nH]nnc2c1 (stereo not given) | 19.9% |
| O=C(c1ccc(F)c(F)c1)N1CCCSCC1CN1CCCC1 (stereo not given) | -0.524% |
| Cc1cccc(C(=O)N2CCn3cc(CNC(=O)CC4CC4)nc3C2)n1 | -78.4% |
| CSC(C)C(=O)NCCC(=O)N1CCN(c2ccccn2)CC1 (stereo not given) | 3.05% |
| CCc1nnc2n1CCN(C(=O)c1ccc3cc[nH]c3c1)C2 | -6.43% |
| Cn1cnc(S(=O)(=O)N2CCCn3cnc(CN4CCCC4)c3C2)c1 | 1.27% |
| CCc1noc(CN2CCN(C(=O)N(C)C)CC2)n1 | -4.97% |
| CCC1CCCCN1Cc1nc2c(cnn2C)c(=O)[nH]1 (stereo not given) | -3.18% |
| CCc1nc(C)sc1CNC1CCN(Cc2ccccc2)C1 (stereo not given) | -31.7% |
| Brc1csc(CNCc2nnc3n2CCC3)c1 | 5.63% |
| CCc1nc(CN2CCN(C(=O)c3cc(C)no3)CC2)cs1 | -21.8% |
| CCN(Cc1noc(CC(C)C)n1)Cc1ccccc1Cl | -50.6% |
| O=C(CNC1CCc2ncnn2C1)N(C1=CCCCC1)C1CC1 (stereo not given) | -8.07% |
| CCSc1cc(C(=O)NC(C)c2cccc(N3CCOC3=O)c2)ccn1 (stereo not given) | 24.1% |
| CN1CC2(CCN(CCOCCO)CC2)CC(c2ccccc2)C1=O (stereo not given) | -9.88% |
| CN(C(=O)c1cccnc1OCC(F)F)c1ccc2c(c1)CCO2 | 3.47% |
| CN(Cc1nnc(C2CC2)o1)C1CCN(CCc2cccs2)C1 (stereo not given) | -2.01% |

| SMILES | cytotoxicity at 10 µM |
| --- | --- |
| Cc1cc(CC(C)Nc2nc(C3CCCC3)nc3c2cnn3C)[nH]n1 (stereo not given) | -6.12% |
| CCC(C)c1cc(C(=O)N(CC(=O)NC)c2cccc(F)c2)on1 (stereo not given) | 6.33% |
| CCC[C@H]1CN(CCS(C)(=O)=O)C[C@@H]1NC(=O)c1ccn(C)n1 | 5.83% |
| COc1cc(Oc2cnc3ccccc3n2)ccc1CN1CCCC1 | 5.27% |
| COC(=O)Cn1c(=O)[nH]c2cn(-c3ccccc3)c(=O)n21 | 21.6% |
| CC(C)n1cc(N2CC(C(=O)N3CCc4ccccc4C3)CC2=O)cn1 (stereo not given) | -153% |
| CNC(=O)[C@@H](c1ccccc1F)N1CCC[C@H]1C(=O)NC1CC1 | -5.84% |
| CC(=O)c1ccc(-n2ccc3nc(N4CCCC4)ncc3c2=O)cc1 | 1.45% |
| CNS(=O)(=O)c1ccc(CNC(=O)N(C)CC(C)C)cc1 | 1.08% |
| CN(Cc1ccco1)C(=O)C1CSCN1C(=O)c1cccs1 (stereo not given) | -7.81% |
| N#Cc1cccc(CN2CCC3(CC(C(=O)NCC4CC4)=NO3)C2)c1 (stereo not given) | 8.73% |
| Cc1cccc(CO[C@@H]2C[C@H]3CN(c4ncccn4)CCN3C2)n1 | 1.39% |
| COCCCNC(=O)Cc1cc(-c2ccc3c(c2)OCO3)on1 | 57.7% |
| CCC(C)NC(=O)Cn1ncc2c1c(C)nn2CC (stereo not given) | 3.24% |
| CNC(=O)[C@@H]1CC[C@@H]2[C@@H](CCN2Cc2cn(C)c3ccccc23)O1 | 10.7% |
| O=C(NCC1CCCO1)c1coc(Cn2cnc3ccccc32)n1 (stereo not given) | -3.67% |
| CN(CCc1ccncc1)CC1CCCN1c1cccnn1 (stereo not given) | 1.09% |
| CN(Cc1cncnc1)[C@H]1CN(C(=O)c2ccco2)[C@@H]2CCCO[C@@H]21 | -101% |
| Cc1oncc1C(=O)N1CC[C@H]2[C@H]1CCN2S(C)(=O)=O | -99.4% |
| Cn1cc(N2CC3(COCCN(Cc4nccs4)C3)OCC2=O)cn1 (stereo not given) | -79.9% |
| O=C(c1ccoc1)N1C[C@@H]2[C@@H](C1)OCC(=O)N2Cc1cccnc1 | 3.33% |
| CC(=O)Nc1nc(C(=O)NCCOc2cccc(C)c2)cs1 | -0.794% |

| SMILES | cytotoxicity at 10 µM |
| --- | --- |
| Cc1csc(C(Cc2ccsc2)NC(=O)CN(C)Cc2ccccn2)n1 (stereo not given) | 0.258% |
| CC(=O)N1CCN(Cc2c(C)sc3ccccc23)CC(O)C1 (stereo not given) | 14.4% |
| O=C(c1cnc(C2CC2)s1)N1CCCCC1Cn1cccn1 (stereo not given) | 2.43% |
| O=C(NCc1nnc2n1CCCCC2)N(Cc1ccccn1)C1CC1 | 2.46% |
| CC(Cn1ccnc1)NC(=O)NCc1ccccn1 (stereo not given) | -6.66% |
| Cc1ccc(=O)n(CC2(O)CCN(Cc3c(F)cccc3F)CC2)n1 | -17.6% |
| O=C(c1ccc(C(F)(F)F)cc1)C1CCCN(C(=O)Cn2cnnn2)C1 (stereo not given) | -5.34% |
| Cc1cc(N(C)C)nc(C2(C)CCNCC2)n1 | 7.79% |
| CCCc1nc(C(=O)N2CCN(C(=O)OC)CC2)cs1 | -9.85% |
| O=C(N1CCOCC1)[C@@]12CCO[C@@H]1CCN(C1CCOCC1)C2 | 5.83% |
| OCC(O)CSCc1ccc(Cl)cc1Cl (stereo not given) | -148% |
| CCc1noc(C(C)N2CCN(Cc3noc(C4CC4)n3)CC2)n1 (stereo not given) | -2.13% |
| Cc1ccccc1-n1nc(C)c(CN(C)C(C)Cc2ccccn2)c1C (stereo not given) | 0.58% |
| CNC(=O)C1(N(C)CCc2ccccc2)Cc2ccccc2C1 | 11.5% |
| Cc1ccc(OCCN(C)S(=O)(=O)c2cnn(C)c2)cc1 | 0.821% |
| O=C(CCCNc1ncccn1)Nc1cc(C(F)(F)F)c[nH]c1=O | -1.34% |
| CC(=O)N1CCC(c2ncc(C(=O)Nc3ccccc3)c(C)n2)CC1 | 5.91% |
| CS(=O)(=O)N1CCOC2(CCN(c3ncccn3)CC2)c2ccccc21 | -1.52% |
| Cc1cncc(C(=O)NCCSCc2cccs2)c1 | -6.48% |
| Cc1nn(C)c(Cl)c1CNCc1cccnc1N1CCOCC1 | -4.17% |
| CN1CCN(C(=O)C2CCCN(c3cccnn3)C2)CC1 (stereo not given) | -10.8% |
| Cn1c(Cn2ccnc2)nnc1C1CCN(C(=O)c2ccoc2)CC1 | -120% |

| SMILES | cytotoxicity at 10 µM |
| --- | --- |
| COCCOc1ccc(NC(=O)C2CC(=O)N(CC3CC3)C2)cn1 (stereo not given) | -30.7% |
| CC(C)c1nc(C2CCCN2C(=O)c2ccc3nncn3c2)no1 (stereo not given) | -10.3% |
| COC(=O)N1CCc2ccccc2C1C(=O)NCc1ccco1 (stereo not given) | -1.94% |
| CC(C)[C@H](NC(=O)N1CCC(Cc2ccccc2)CC1)C(=O)O | -7.44% |
| CC[C@H]1CN(C(=O)C(C)(C)C)CC[C@H]1CC(=O)O | -0.61% |
| CC(NC(=O)NCCCN1CCCC1)c1nncn1C (stereo not given) | -0.373% |
| CCN(CC)S(=O)(=O)N1CCc2nc(C3CCNCC3)ncc2C1 | -5.66% |
| Cc1nn(C)c(Oc2ccc(Cl)cc2)c1CN1CC[C@H](CO)[C@@H](O)C1 | -10.5% |
| F[C@@H]1CN(Cc2ccccc2)C[C@@H]1OCc1nc2ccccc2[nH]1 | 4.61% |
| CN1CCN(c2ncc3c(c2C(=O)O)CCN(C2CCOC2)C3)CC1 (stereo not given) | 6.96% |
| CN1CCC(N(CCc2ccccc2)C(=O)c2ccc(CO)cc2)CC1 | 1.63% |
| Cc1ccccc1C(=O)N1CCOC2(CNCCOC2)C1 (stereo not given) | -16.5% |
| Cc1cnc(C(=O)N(C)Cc2nc(-c3ccccn3)no2)cn1 | 3.42% |
| CN(CCN1CCCCCC1)Cc1cnc(N)nc1 | 0.993% |
| CC(C)OCCCN(CC(=O)N1CCNCC1)C(=O)c1cccc(Cl)c1 | 10.3% |
| O=C(c1cccnc1)N1C[C@@H]2CN(CCN3CCCC3)C(=O)[C@@H]2C1 | -113% |
| Cc1noc(C)c1-c1cnc(CC2CCN(C(=O)c3cc[nH]n3)C2)cn1 (stereo not given) | 3.6% |
| O=S(=O)(Cc1ccccc1Cl)NCCCN1CCCC1 | -4.54% |
| CCn1nc(C)c2nc(C(C)C)nc(NCc3ccccn3)c21 | 7.09% |
| COC(=O)CC1CCN(C(=O)c2ccc(-n3nnnc3C)cc2)CC1 | -6.72% |
| O=S(=O)(C1CC1)N1CCC2(CCCN(Cc3ccccn3)C2)C1 (stereo not given) | -0.336% |
| CCOc1ccc(CCCC(=O)N2CCC(C(=O)NC)C2)cc1C (stereo not given) | 1.85% |
